# TCR-CD3 inh = blocks the human TCR-CD3 interaction; TAMRA-labeled TCR probe fluorescence, biochemical; inhibition, % at 9.4 µM; 360,000 tested, 0.37% active;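 also: recombinant mutant TCR 2C K166C tagged with TAMRA read by polarization; 0% = receptor in buffer alone and 100% = receptor with positive control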
# SIAE primary = human SIAE inhibition, primary screen; AID 1053197; SIAE FP-Rh probe binding, fluorescence polarization; 370,000 tested, 0.69% active; inhibition, % at 9.66 µM; Q9HAT2;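 active = inhibition above a cutoff: mean of compounds within the control limits plus 3 SD of those, cut at about 17% in these data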;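 also: 0% = plate median of compound wells and 100% = probe without SIAE protein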
# HTRA1 inh = blocks human HTRA1 serine peptidase. Q92743. recombinant HTRA1, FP-rhodamine activity-based probe, fluorescence polarization. inhibition, % at 5.96 µM. 340,000 tested, 0.5% active. AID 504803; in the data active = inhibition above about 36%;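 also: 0% = enzyme with DMSO and 100% = wells lacking enzyme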
# LEDGF integ inh = blocks HIV-1 LEDGF/p75-dependent DNA integration. inhibition, % at 3.7 µM. 370,000 tested, 0.64% active. TR-FRET IN-LEDGF/p75 DNA integration, Eu/Cy5;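 active = inhibition above the screen-wide mean plus 3 SD, cut at about 13% in these data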;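 also: signal is the Cy5 over europium emission ratio at 671 and 618 nm; 0% = plate median of compound wells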
# ABHD4 inh = inhibitors of mouse ABHD4; Q8VD66; purified mABHD4, FP-Rh probe fluorescence polarization; inhibition, % at 8.92 µM; 370,000 tested, 0.54% active; AID 720543;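 active = inhibition exceeding the mean over every tested compound plus 3 SD, cut at about 30% in these data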;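 also: 0% = plate median of compound wells and 100% = S159A mutant with DMSO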
#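 Test system: mABHD4 protein | Buffer or medium: HEPES pH 7.0 buffer, 150 mM NaCl, 0.01% Pluronic F-127 | Probe or stimulus: FP-Rh fluorescent activity-based probe, added after compound pre-incubation | Timing: Pre-incubation 45 min, probe exposure 60 min, at 25 °C | Technique: Fluorescence polarization, excitation 525 nm, emission 598 nm, BODIPY TMR filters | Repeats: Single well per compound (singlicate)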
# TDP2 absorb = blocks human TDP2 phosphodiesterase activity; 370,000 tested, 0.34% active; recombinant TDP2, T5PNP hydrolysis, p-nitrophenol absorbance 415 nm; inhibition, % at 12.8 µM; O95551;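 active = inhibition above the mean of all tested compounds plus 3 SD, set per campaign, cut at about 25% in these data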;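 also: 0% = DMSO with enzyme and 100% = buffer with substrate but no TDP2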
# Target sequence (O95551 whole entry, looked up): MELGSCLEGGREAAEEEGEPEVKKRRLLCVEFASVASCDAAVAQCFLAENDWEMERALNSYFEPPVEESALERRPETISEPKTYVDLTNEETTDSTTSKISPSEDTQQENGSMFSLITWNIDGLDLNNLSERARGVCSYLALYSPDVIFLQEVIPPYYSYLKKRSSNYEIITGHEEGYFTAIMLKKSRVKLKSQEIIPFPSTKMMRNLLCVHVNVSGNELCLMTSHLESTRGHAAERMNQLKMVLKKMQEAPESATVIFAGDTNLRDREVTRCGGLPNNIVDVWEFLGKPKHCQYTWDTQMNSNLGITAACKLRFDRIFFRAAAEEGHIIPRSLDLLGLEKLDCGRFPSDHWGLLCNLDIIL
#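 test system = human TDP2 enzyme | input = TDP2 enzyme at 120 nM final | medium = 50 mM Tris-HCl pH 7.5 with Mg2+, KCl, DTT, BSA | also added = T5PNP substrate, 5 mM | times = 2 h at 37 °C | technique = epi absorbance | benchmarks = high control without enzyme, low control DMSO plus TDP2 | replication = each compound tested once, singlicate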
# HTRA1 conf = confirmation of human HTRA1 inhibitors | shares compounds with HTRA1 inh | recombinant HTRA1, FP-rhodamine activity-based probe, fluorescence polarization | inhibition, % at 5.96 µM | 1,600 tested, 66% active | AID 540248;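 active = mean inhibition over three repeats above a set limit taken from the earlier primary screen, cut at about 37% in these data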;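 also: 0% = HTRA1 with DMSO and 100% = wells lacking HTRA1; inhibitors block probe binding so polarization drops and inhibition rises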
# BSA TAMRA ctr = counter-screen for TCR-CD3 interaction inhibitors: BSA probe | inhibition, % at 9.4 µM | shares compounds with TCR-CD3 inh | 1,200 tested, 10% active | AID 652035 | TAMRA-labeled BSA probe fluorescence counterscreen; in the data active = inhibition above about 23%;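 also: 0% = buffer low control and 100% = reference high control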
# TCR-CD3 conf = confirmation of human TCR-CD3 interaction inhibitors; inhibition, % at 9.4 µM; shares compounds with TCR-CD3 inh; TAMRA-labeled TCR probe fluorescence binding assay; 1,200 tested, 48% active
# ABHD4 confirm = ABHD4 (mouse) inhibition, FP confirmation. 1,800 tested, 55% active. AID 720658. purified mABHD4, FP-Rh probe fluorescence polarization. inhibition, % at 8.92 µM. shares compounds with ABHD4 inh;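 active = mean inhibition across replicates above the hit cutoff set in the primary screen, cut at about 30% in these data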;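 also: 0% = wild-type ABHD4 with DMSO and 100% = catalytically dead S159A mutant with DMSO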
# TDP2 confirm = human TDP2 inhibition, confirmation; shares compounds with TDP2 absorb; recombinant human TDP2, absorbance read-out; inhibition, % at 12.8 µM; 1,100 tested, 22% active; AID 743263; in the data active = inhibition above about 25%;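 also: 0% = vehicle with enzyme and 100% = no enzyme buffer only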
# IN multimer up = counter-screen for LEDGF/p75 integration inhibitors: HIV-1 integrase multimerization activators | shares compounds with LEDGF integ inh | 2,000 tested, 17% active | activation, % at 7.7 µM | AID 1053131 | TR-FRET HIV-1 integrase multimerization, biochemical; in the data active = activation above about 8.9%
# TR-FRET interf = TR-FRET optical interference, LEDGF/p75 integration counter-screen | shares compounds with LEDGF integ inh | TR-FRET optical interference counterscreen, HIV-1 IN multimerization | inhibition, % at 7.7 µM | 2,000 tested, under 10 active;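 active = inhibition above the mean over all tested compounds plus 3 SD, which no compound reached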;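 also: 0% = integrase with antibodies and DMSO and 100% = antibodies without integrase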
# LEDGF integ conf = confirmation of HIV-1 LEDGF/p75-dependent integration inhibitors; shares compounds with LEDGF integ inh; TR-FRET LEDGF/p75-dependent HIV-1 integration, biochemical; inhibition, % at 3.7 µM; 2,000 tested, 36% active; AID 1053136; in the data active = inhibition above about 14%
# SIAE inh conf = human SIAE inhibition, confirmation; 2,300 tested, 13% active; SIAE FP-Rh activity-based probe, fluorescence polarization; inhibition, % at 9.66 µM; shares compounds with SIAE primary; AID 1117263;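 active = mean inhibition of the replicates above the hit cutoff set in the primary screen, cut at about 17% in these data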;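 also: 0% = SIAE with DMSO and probe and 100% = probe without SIAE; inhibitors lower polarization as more probe stays unbound to SIAE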
# An asterisk follows results filed as active; · = not tested or not shown. Most compounds without a hit are left out; they make up all but 2.2% or so of the library. Rule as the data show it, unless noted: active = inhibition above about 19%; inactive = the rest.
SMILES,TCR-CD3 inh,SIAE primary,HTRA1 inh,LEDGF integ inh,ABHD4 inh,TDP2 absorb,BSA TAMRA ctr,TCR-CD3 conf,others
COc1ccc(Cn2c(O)c(/C=N/NC(=O)c3ccccc3O)c(=O)[nH]c2=O)cc1,11,5,31,-4,30*,1,·,·,ABHD4 confirm=38*
CC(C)C[C@@H]1COc2cc(N3CCN(C)CC3)ccc2S(=O)(=O)N1,3,2,·,4,-4,-6,·,·,
CCOC(=O)CNC(=O)N1Cc2cc(Br)ccc2-n2nncc2C1,36*,2,·,-4,2,-1,-2,4,
Cc1[nH]c2ccc(OC(F)(F)F)cc2c1CCNCc1cccc([N+](=O)[O-])c1,-7,11,-17,-5,14,-5,·,·,
CC1CC(OP(O)(=S)c2ccc(N(C)C)cc2NC(=O)c2cccs2)CC(C)(C)C1 (centres undefined),2,9,-5,-10,41*,-17,·,·,ABHD4 confirm=50*
O=[N+]([O-])c1cc(S(=O)(=O)c2ccc(O)c([N+](=O)[O-])c2)ccc1O,8,2,10,17*,40*,-17,·,·,ABHD4 confirm=31*;IN multimer up=28*;TR-FRET interf=-141;LEDGF integ conf=27*
O=S(=O)(c1ccccc1)C1CN1c1c(F)c(F)c(F)c(F)c1F (centres undefined),6,-5,·,-1,3,0,·,·,
COC(=O)C1=C(c2cccc(C#N)c2)C[C@@H]2CC[C@H]1N2C(=O)NCc1ccco1,-6,5,-4,0,3,7,·,·,
COCCCNP1(=O)OCC(C)([N+](=O)[O-])CO1 (centres undefined),3,-6,4,1,-7,-6,·,·,
COc1ccc(-c2nn(Cc3ccccc3)cc2C(=O)NC2CC2)cc1OC,-10,-4,-6,-2,10,9,·,·,
CN(C)[C@@H]1C(=O)C(C(N)=O)=C(O)[C@@]2(O)C(=O)C3=C(O)c4c(O)cccc4[C@@](C)(O)C3C[C@@H]12 (some centres undefined),23*,14,22,18*,64*,6,-5,-2,ABHD4 confirm=9;IN multimer up=5;TR-FRET interf=-26;LEDGF integ conf=3
O=C(N/N=C/c1c(O)n(CCc2ccc(F)cc2)c(=O)[nH]c1=O)c1ccncc1,-7,-1,2,-2,20,-2,·,·,
COC1C(C)OC(OC2CC(C)(O)Cc3cc4c(c(O)c32)C(=O)c2c(O)cc3c(c2C4=O)OC2OC3(C)C(O)C(N(C)C)C2O)C(OC)C1(C)OC (centres undefined),80*,-9,5,3,-6,-3,51*,40*,
CC[n+]1c(-c2ccccc2)c2cc(N)ccc2c2ccc(N)cc21,90*,54*,109*,42*,82*,34*,103*,93*,HTRA1 conf=118*;ABHD4 confirm=105*;TDP2 confirm=22;IN multimer up=7;TR-FRET interf=-33;LEDGF integ conf=70*;SIAE inh conf=67*
CS(=O)(=O)c1ccc(C2=C(CNC(=O)c3cccs3)[C@H]3CC[C@@H](C2)N3CCOc2ccccc2)cc1,5,-3,2,-1,7,2,·,·,
